Tn6 DDE FP – DD(E)-Tn6 binding inhibition, primary FP screen; inhibition, % at 8.3 µM; Fibrin DD(E) TRITC-Tn6 fluorescence polarization displacement; 0.21% of 370,000 active; AID 720509;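 active = inhibition above a per-campaign cutoff: mean of compounds within control limits plus 3 SD, cut at about 15% in these data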;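 note: 0% = median of all compound wells on the plate and 100% = blocking peptide control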
PLC-beta3 inh – PLC-beta3 (human) inhibition, primary screen | 0.18% of 370,000 active | AID 720704 | inhibition, % at 12.2 µM | Purified PLC-beta3, fluorogenic substrate, fluorescence | Q01970; in the data active = inhibition above about 11%;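 note: 0% = median of compound wells on plate and 100% = full blocker control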
ADAM17 inh – inhibits human ADAM17 | P78536 | recombinant ADAM17, EDANS/DABCYL FRET peptide cleavage | inhibition, % at 6.95 µM | 0.83% of 370,000 active | AID 720648;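 active = inhibition above the mean of compounds lying between control limits plus 3 SD, set per campaign, cut at about 8.5% in these data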;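 note: 0% = DMSO-only wells as the low control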
PLC-gamma1 inh – PLC-gamma1 (human) inhibition, primary screen | purified PLC-gamma1, fluorogenic substrate, fluorescence | inhibition, % at 12.2 µM | P19174 | 0.84% of 370,000 active; in the data active = inhibition above about 9.5%
DDE Tn7 FP inh – DD(E)-Tn7 binding inhibition, primary FP screen; inhibition, % at 8.3 µM; 0.13% of 370,000 active; P02675; AID 720508; FP displacement of FITC-Tn7 peptide from fibrin DD(E); 0% = median of compound wells per plate;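 active = inhibition above the mean of compounds falling within the control limits plus 3 SD of them, cut at about 14% in these data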;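 note: 0% = plate median of compound wells and 100% = 10 µM Aha-Tn7 peptide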
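system = human fibrin DD(E) protein | quantity = DD(E) 2 µM final | medium = Tris/NaCl/CaCl2 buffer, pH 7.8 | also added = labelled Tn7 tracer, 0.1 µM | compound dosing = single point at 8.3 µM | timing = compound with protein 10 min, then 3 h after probe, room temperature | signal = FP measurement | benchmarks = Aha-Tn7 high control | repeats = one replicate per compound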
ADAM10 inh – inhibitors of human ADAM10 | inhibition, % at 7 µM | recombinant ADAM10, EDANS/DABCYL FRET peptide cleavage, 3 h | O14672 | 0.62% of 370,000 active;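 active = inhibition above a per-campaign cutoff equal to the mean of compounds falling between control-based bounds plus 3 SD, cut at about 20% in these data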;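 note: 0% = DMSO wells while the 100% control is not disclosed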
Target sequence (O14672 214-748 limits assumed): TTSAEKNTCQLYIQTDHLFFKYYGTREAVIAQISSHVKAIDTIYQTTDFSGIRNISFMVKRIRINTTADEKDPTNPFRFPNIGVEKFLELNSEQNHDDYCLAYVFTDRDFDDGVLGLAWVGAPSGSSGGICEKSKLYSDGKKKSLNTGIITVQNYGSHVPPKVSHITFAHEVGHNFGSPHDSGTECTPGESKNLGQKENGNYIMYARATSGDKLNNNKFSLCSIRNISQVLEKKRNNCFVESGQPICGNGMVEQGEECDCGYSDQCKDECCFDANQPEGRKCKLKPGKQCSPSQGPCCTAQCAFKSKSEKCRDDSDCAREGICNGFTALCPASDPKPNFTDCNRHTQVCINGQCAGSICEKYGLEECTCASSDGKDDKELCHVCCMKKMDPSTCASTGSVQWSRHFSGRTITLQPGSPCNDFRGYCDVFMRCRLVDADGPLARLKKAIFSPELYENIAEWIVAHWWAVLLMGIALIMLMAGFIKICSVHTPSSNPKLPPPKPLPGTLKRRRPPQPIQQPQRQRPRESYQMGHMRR
ADAM10 confirm – human ADAM10 inhibition, confirmation | shares compounds with ADAM10 inh | 1% of 2,100 active | AID 743208 | inhibition, % at 6.95 µM | ADAM10 QFRET peptide cleavage, EDANS fluorescence;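 active = inhibition above about 20% chosen separately for each screening run, limit read from the data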;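 note: 0% = DMSO wells and 100% = marimastat wells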
ADAM17 ctr – inhibits human ADAM17 in ADAM10 exosite counter-screen; shares compounds with ADAM10 inh; ADAM17 QFRET peptide cleavage, EDANS fluorescence; inhibition, % at 6.95 µM; 0.5% of 2,100 active;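 active = mean triplicate inhibition above the solvent-only control wells' mean plus 3 SD, cut at about 12% in these data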;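 note: 0% = DMSO wells and 100% = marimastat wells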
ADAM10 ctr – ADAM10 inhibition, counter-screen for ADAM17 exosite hits; shares compounds with ADAM17 inh; recombinant ADAM10, EDANS/DABCYL FRET peptide cleavage, 3 h; inhibition, % at 6.95 µM; 47% of 2,900 active;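 active = mean inhibition over the triplicate runs exceeds the activity threshold set in the earlier primary screen, cut at about 20% in these data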;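 note: 0% = DMSO wells and 100% = marimastat wells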
ADAM17 confirm – confirmation of inhibitors of human ADAM17 | AID 743257 | shares compounds with ADAM17 inh | 65% of 2,900 active | inhibition, % at 6.95 µM | recombinant ADAM17, EDANS/DABCYL QFRET peptide cleavage;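 active = mean inhibition across replicates above the hit cutoff set in the primary screen, cut at about 8.5% in these data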;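 note: 0% = DMSO wells and 100% = marimastat wells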
* = called active by the depositor; / = no result shown. Only some compounds are listed: those with a hit (about 2.3% of all), similar ones and a draw of the others.

SMILES	Tn6 DDE FP	PLC-beta3 inh	ADAM17 inh	PLC-gamma1 inh	DDE Tn7 FP inh	ADAM10 inh	ADAM10 confirm	ADAM17 ctr	ADAM10 ctr	ADAM17 confirm
CCCc1cc(C(=O)Cc2ccc(F)cc2)c(O)cc1O	-7	-45	7	-37	-3	17	/	/	/	/
CN(Cc1ccccc1)C(=O)OCc1cn(Cc2cccc(F)c2F)nn1	-1	1	0	-2	-1	-4	/	/	/	/
Nc1nc(Nc2ccccc2)nc(NCc2ccco2)c1[N+](=O)[O-]	-15	6	9.7*	7	-6	22*	2	1	36*	19*
C=C[C@H]1C(C(=O)OCC)=CC[C@@H](c2ccccc2)N1S(=O)(=O)c1ccc(C)cc1	3	3	13*	0	4	28*	4	1	16	7
NC(=O)c1ccsc1NC(=O)CCS(=O)(=O)c1ccccc1	5	-6	0	0	-7	-1	/	/	/	/
COc1ccc(C(=O)CC(Nc2ccc([N+](=O)[O-])cc2)c2ccc(Cl)cc2)cc1 (centres undefined)	-7	6	13*	5	-4	22*	9	3	38*	18*
O=C(CSc1nnc(COc2ccccc2)n1-c1ccccc1)Nc1ccc(S(=O)(=O)Nc2nccs2)cc1	7	2	4	-1	-3	14	/	/	/	/
C[C@@H]1CN([C@H](C)CO)C(=O)c2c(c3ccccc3n2C)-c2ccccc2CO[C@@H]1CN(C)C(=O)Nc1ccc2c(c1)OCO2	-4	0	14*	3	1	22*	4	1	20*	9.5*
COc1ccc(C2C3C(=O)N(Cc4ccccc4)C(=O)C3ON2c2ccccc2)c(OC)c1OC (centres undefined)	0	3	11*	7	0	21*	7	2	32*	17*
COc1cc(O)c(C(CCN2CCN(c3ccccc3)CC2)c2ccc3c(c2)OCO3)c(OC)c1 (centres undefined)	-2	10	12*	6	1	24*	9	3	9	6
CCC(=O)N1CCN(c2nc(CC)nc3sc4c(c23)CCCC4)CC1	6	-5	1	2	1	1	/	/	/	/
O=C(NCc1ccc(Cl)c(Cl)c1)c1cc(C2CCCCN2C(=O)CCc2ccccc2)on1 (centres undefined)	-7	2	9.2*	4	-3	25*	5	1	18	10*
O=c1cc(NS(=O)(=O)c2ccccc2)nc(SCc2ccc(Cl)cc2)[nH]1	-5	5	11*	4	-11	20*	10	3	25*	14*
CCCCC[C@@H](C)N1C[C@H](COCc2ccccc2)Oc2cc(N3CC[C@@H](O)C3)ccc2S1(=O)=O	-12	2	9.9*	3	-7	22*	10	4	40*	24*
Cc1cccc(C(=O)Nc2cccc(NC(=O)c3ccccc3)c2)c1	-5	2	10*	5	-7	26*	3	0	16	11*
Cc1cc(-c2n[nH]c(=S)n2/N=C/c2ccccc2[N+](=O)[O-])n[nH]1	-2	10	11*	7	-3	21*	-1	0	0	4
O=S(=O)(Nc1ccc2c(c1)OCCO2)c1ccc2oc3ccccc3c2c1	-2	5	11*	5	0	24*	8	2	26*	14*
CCc1ccccc1NC(=O)CN(C)C(=O)COC(=O)c1c(Cl)cccc1Cl	4	-7	-5	3	2	-1	/	/	/	/
Cc1cc(C(=O)N/N=C/C=C/c2ccccc2)n[nH]1	-2	2	-9	3	2	-7	/	/	/	/
COC(=O)[C@]12C[C@H](CC(=O)NCC3CCCCC3)C(=O)N(Cc3cccc4ccccc34)C1=C[C@H](COCc1ccccc1)O[C@@H]2C	2	3	3	-1	-2	14	/	/	/	/
O=C1NC(=O)C(Cc2ccccc2)(c2ccccc2)N1 (centres undefined)	4	0	6	4	-6	-19	/	/	/	/
Cc1ccccc1S(=O)(=O)N(C)C[C@@H]1OCc2ccccc2-c2c(n(C)c3ccccc23)C(=O)N([C@H](C)CO)C[C@@H]1C	-5	3	9.7*	3	-6	27*	6	3	32*	16*
O=C(OCCOc1cccc(Cl)c1)C1CCN(S(=O)(=O)c2ccccc2)CC1	-15	-5	8.6*	3	-2	21*	6	2	21*	11*
O=C(CN(C(=O)OCC1c2ccccc2-c2ccccc21)[C@@H](Cc1ccccc1)C(=O)O)OCc1ccc(C(=O)NCc2ccccc2)cc1	-4	-4	2	1	2	10	/	/	/	/
C[C@H](O)[C@@H]1CN2CCc3c([nH]c4c(-c5ccc6c(c5)OCO6)cccc34)[C@@H]2C[C@@H]1N(C)C(=S)NCCc1ccccc1	-5	-23	4	-17	-2	7	/	/	/	/
COc1ccc(CN2C/C(=C/c3ccc(C)cc3)N3C(=O)C[C@@H](c4ccccc4)N=C23)c(OC)c1	-4	-9	2	-10	2	5	/	/	/	/
CC(=O)N1CCSc2ccc(S(=O)(=O)NCCc3ccc(C)cc3)cc21	-2	-12	0	1	-4	-4	/	/	/	/
CCOC(=O)N1CCN(C(=O)CN(c2ccc(OCC)cc2)S(C)(=O)=O)CC1	6	2	-1	-1	2	-4	/	/	/	/
COC(=O)[C@]12C[C@H](CC(=O)N3CCN(C(=O)C4CC4)CC3)C(=O)N(CCc3ccc(OC)c(OC)c3)C1=C[C@H](COCc1ccccc1)O[C@@H]2C	2	0	-2	0	1	2	/	/	/	/
O=C(OC12CCCN(C1)/C(=C/c1ccncc1)C2)C1CCCCC1 (centres undefined)	3	-11	2	-10	-2	1	/	/	/	/
